Experimental data of several laboratories.
FGFR2 N549H: Fibroblast growth factor receptor 2 (FGFR2, Homo sapiens, UniProt P21802, N549H)
FGFR2: Fibroblast growth factor receptor 2 (FGFR2, Homo sapiens, UniProt P21802)

CCCOc1ccc(OC)c(F)c1C(=O)c1ccc(C(=O)N[C@@H]2CNC[C@H]2NC(=O)c2ccc3[nH]ncc3c2)cc1 — remaining activity (FGFR2 N549H; enzyme activity; inhibitor; 10 µM): 69%
C[C@H](c1ccnc(Nc2nc3ccc(-c4cc(N(C)C)ncn4)cc3[nH]2)c1)N1CCN(C(=O)CC(F)(F)F)CC1 — remaining binding (FGFR2; cell-free assay; competition with immobilised ligand; 0.1 µM): 100%
O=C1NC(=O)c2cc(Nc3ccc(F)cc3)c(Nc3ccc(F)cc3)cc21 — remaining signal (FGFR2; cell-free assay; 0.5 µM): 102%
CO[C@@H](C)c1c(Nc2ccc([C@H](N(C)C(=O)C3CCS(=O)(=O)CC3)C(F)(F)F)cc2)cnc2cc(Cl)nn12 — remaining binding (FGFR2; cell-free assay; competition with immobilised ligand; 1 µM): 91%
CCN(CC)CCNC(=O)c1c(C)[nH]c(/C=C2\C(=O)Nc3ccc(F)cc32)c1C — inhibition (FGFR2; enzyme activity; inhibitor; 10 µM): 94%
CC(C)(O)[C@H]1CC[C@H](Nc2ccc3ncc(-c4cccc(C(F)(F)F)c4)n3n2)CC1 — remaining activity (FGFR2; enzyme activity; inhibitor; 1 µM): 98.3%
CNC(=O)c1cc(Oc2ccc(NC(=O)Nc3ccc(Cl)c(C(F)(F)F)c3)cc2)ccn1 — inhibition (FGFR2; enzyme activity; inhibitor; 10 µM): 98%
CN(C)C1CCN(CC#Cc2nn(C3CCCC3)c3nc(NCc4ccccc4)ncc23)C1 (centres unmarked) — inhibition (FGFR2; enzyme activity; inhibitor; FRET; 1 µM): 8%
Cc1nc(C2CCN(C(=O)c3ccc(OC(F)(F)F)cc3N)CC2)c2ncc(N3CCN(C)CC3)cc2n1 — remaining binding (FGFR2; cell-free assay; competition with immobilised ligand; 1 µM): 100%
Cc1cc(NC(=O)c2cccc3cc(-c4cccc5[nH]nc(N)c45)ccc23)ccc1F — activity vs control (FGFR2; enzyme activity; inhibitor; 0.1 µM): 98%
Cc1ccc(Nc2nccc(N(C)c3ccc4c(C)n(C)nc4c3)n2)cc1S(N)(=O)=O — inhibition (FGFR2; enzyme activity; inhibitor; 0.3 µM): 92%
CN([C@@H]1CCc2c(CC(=O)O)c3ccccc3n2C1)S(=O)(=O)c1ccc(F)cc1 — remaining binding (FGFR2; cell-free assay; competition with immobilised ligand; 1 µM): 80%
Nc1nc(Nc2ccc(S(N)(=O)=O)cc2)nn1C(=O)c1c(F)cccc1F — remaining signal (FGFR2; cell-free assay; 0.5 µM): 79.7%
COc1cc(Cl)c(C(=O)N[C@@H](CN[C@H]2CC[C@@H](N)CC2)Cc2ccc(C#N)cc2)cc1-c1ccc(CN[C@H](C)c2ccc(C)cc2)o1 — remaining activity (FGFR2; enzyme activity; inhibitor; 1 µM): 102%
CC(C)(C)c1nc2c(s1)c1nc(N)ncc1c1ccc(NS(=O)(=O)c3c(F)cccc3F)c(F)c12 — remaining activity (FGFR2; enzyme activity; inhibitor; radiometric; 1 µM): 91%
Cc1ccc(NC(=O)c2ccc(C)c(C(F)(F)F)c2)cc1C#Cc1nn(C2CCC(O)CC2)c2ncnc(N)c12 (centres unmarked) — remaining signal (FGFR2; cell-free assay; 10 µM): 0%
COc1cc(-c2cn(C3CCc4c(F)cccc4N(CC(F)(F)F)C3=O)nn2)ccc1-n1cnc(C)c1 (centres unmarked) — remaining binding (FGFR2; cell-free assay; competition with immobilised ligand; 1 µM): 100%
COc1cc2c(Nc3ccc(Br)cc3F)ncnc2cc1OCC1CCN(C)CC1 — remaining signal (FGFR2; cell-free assay; 0.5 µM): 38.4%
CCN(CC)c1ccc(C2=NNC(=O)CC2C)cc1[N+](=O)[O-] (centres unmarked) — remaining activity (FGFR2; enzyme activity; inhibitor; 10 µM): 115%
CCc1ccccc1C(=O)Nc1n[nH]c2c(C)c(F)c(C3C(C#N)=C(C)N(C)C(C)=C3C#N)cc12 — remaining binding (FGFR2; cell-free assay; competition with immobilised ligand; 1 µM): 83%
Cc1ccc(C(=O)Nc2ccc(CN3CCN(C)CC3)c(C(F)(F)F)c2)cc1C#Cc1cnc2cccnn12 — remaining signal (FGFR2; cell-free assay; 23.5 nM): 32%
O=C(Nc1cnn(-c2csc(C(=O)NC3COC3)c2)c1)Nc1ccccc1Cl — remaining activity (FGFR2; enzyme activity; inhibitor; 5 µM): 95.6%
C[C@@H]1CN(c2cc(-c3n[nH]c4ccc(OC5(C)CC5)cc34)ncn2)C[C@H](C)O1 — remaining binding (FGFR2; cell-free assay; competition with immobilised ligand; 0.1 µM): 96%
COc1ccc(COc2ccc(Cc3cnc(N)nc3N)cc2OC)cc1 — remaining signal (FGFR2; cell-free assay; 0.5 µM): 102%
Cc1cnc(NC2CCOCC2)nc1-n1cnc(C(=O)NC(CN)c2cc(F)cc(Cl)c2)c1 (centres unmarked) — remaining activity (FGFR2 N549H; enzyme activity; inhibitor; radiometric; 1 µM): 99%
O=C(Nc1cccnn1)N1CCC(=Cc2cccc(Oc3ccc(C(F)(F)F)cn3)c2)CC1 — remaining binding (FGFR2; cell-free assay; competition with immobilised ligand; 1 µM): 96%
